Active and inactive are the calls of the source.
Key:
Enterococcus faecalis [1] = test: Antibacterial activity against […] Enterococcus faecalis ATCC 29212 assessed as reduction in bacterial growth incubated for 24 hrs in presence of curcumin; format: functional
Escherichia coli [2] = test: Antibacterial activity against Escherichia coli EC2 harboring CTX-M-15 assessed as reduction in bacterial growth incubated for 24 hrs in presence of curcumin; format: functional
Acinetobacter baumannii [3] = test: Antibacterial activity against Acinetobacter baumannii AB16 harboring OXA-23 clone 2 assessed as reduction in bacterial growth incubated for 24 hrs in presence of curcumin; format: functional
Acinetobacter baumannii [4] = test: Antibacterial activity against Acinetobacter baumannii NCTC 19606 assessed as reduction in bacterial growth incubated for 24 hrs in presence of curcumin; format: functional
Enterococcus faecium = test: Synergistic antibacterial activity against vancomycin-resistant Enterococcus faecium OEF42 assessed as fractional inhibitory concentration index measured after 24 hrs in presence of curcumin by checkerboard assay; format: functional
Procedure, shortened: (§1)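 FICI was derived from checkerboard MICs. Synergy was defined as FICI ≤ 0.5 and additive as FICI > 0.5−4.0. Where an MIC was not reached, the dilution above the maximum dose was used in the FICI calculation. Experiments were run in triplicate and reported as means.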

Streptococcus pyogenes [5] = test: Synergistic antibacterial activity against Streptococcus pyogenes SPY2 assessed as fractional inhibitory concentration index measured after 24 hrs in presence of curcumin by checkerboard assay; format: functional
Procedure, shortened: (§2)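 FICI calculated from combination MICs; ≤0.5 taken as synergy and >0.5–4.0 as additive. Where an MIC was not reached, the dilution above the highest concentration tested was used in the calculation. Run in triplicate and reported as means.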

Escherichia coli [6] = test: Synergistic antibacterial activity against Escherichia coli EC2 harboring CTX-M-15 assessed as fractional inhibitory concentration index measured after 24 hrs in presence of curcumin by checkerboard assay; format: functional; procedure, shortened: as §1
Acinetobacter baumannii [7] = test: Synergistic antibacterial activity against Acinetobacter baumannii AB16 harboring OXA-23 clone 2 assessed as fractional inhibitory concentration index measured after 24 hrs in presence of curcumin by checkerboard assay; format: functional; procedure, shortened: as §1
Pseudomonas aeruginosa [8] = test: Synergistic antibacterial activity against Pseudomonas aeruginosa PA30 harboring VIM-2 assessed as fractional inhibitory concentration index measured after 24 hrs in presence of curcumin by checkerboard assay; format: functional; procedure, shortened: as §1
[9] = test system: Stenotrophomonas maltophilia; test: Synergistic antibacterial activity against Stenotrophomonas maltophilia SMB07 assessed as fractional inhibitory concentration index measured after 24 hrs in presence of curcumin by checkerboard assay; format: functional; procedure, shortened: as §2
Acinetobacter baumannii [10] = test: Antibacterial activity against Acinetobacter baumannii NCTC 19606 assessed as log reduction in colony forming units at MIC measured after 6 hrs by time kill assay; format: functional
Procedure, shortened: (§3)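 Time-kill in Mueller-Hinton 2 broth. Inoculum was a 1/1000 dilution of a 16 h overnight culture, about 10^6 CFU/mL, 10 mL per tube. Arms were each agent alone at ×1 MIC, or the combination at ×1 MIC plus ×0.5 MIC partner. Incubated at 37 °C with continuous agitation for 24 h. Samples taken at 0, 2, 4, 6 and 24 h, serially diluted and plated on IsoSensitest agar for CFU counts.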

Streptococcus pyogenes [11] = test: Synergistic antibacterial activity against Streptococcus pyogenes SPY3 assessed as fractional inhibitory concentration index measured after 24 hrs in presence of curcumin by checkerboard assay
Enterococcus faecalis [12] = test: Antibacterial activity against […] Enterococcus faecalis ATCC 29212 assessed as reduction in bacterial growth incubated for 24 hrs in presence of polymyxin B; format: functional
Staphylococcus aureus [13] = test: Antibacterial activity against methicillin-resistant Staphylococcus aureus NCTC 12493 assessed as reduction in bacterial growth incubated for 24 hrs in presence of polymyxin B; format: functional
Acinetobacter baumannii [14] = test: Antibacterial activity against Acinetobacter baumannii AB14 harboring OXA-23 clone 1 assessed as reduction in bacterial growth incubated for 24 hrs in presence of polymyxin B; format: functional
Acinetobacter baumannii [15] = test: Antibacterial activity against Acinetobacter baumannii AB16 harboring OXA-23 clone 2 assessed as reduction in bacterial growth incubated for 24 hrs in presence of polymyxin B; format: functional
[16] = test system: Stenotrophomonas maltophilia; test: Antibacterial activity against Stenotrophomonas maltophilia NCTC 10258 assessed as reduction in bacterial growth incubated for 24 hrs in presence of polymyxin B; format: functional
Acinetobacter baumannii [17] = test: Bactericidal activity against Acinetobacter baumannii NCTC 19606 assessed as bacterial cell death at 0.5 fold MIC measured after 4 to 6 hrs in presence of polymyxin B at MIC by time kill assay relative to control; format: functional; conditions: time 4-6 hrs
Procedure, shortened: (§4)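 Time-kill in 10 mL Mueller-Hinton 2 broth, 37 °C with continuous agitation, 24 h. Inoculum was a 1/1000 dilution of a 16 h overnight culture, about 10^6 CFU/mL. Single agents at 1× MIC; combination at 1× MIC polymyxin B plus 0.5× MIC curcumin. Samples at 0, 2, 4, 6 and 24 h were serially diluted and plated on IsoSensitest agar for CFU/mL.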

Staphylococcus aureus [18] = test: Bactericidal activity against methicillin-resistant Staphylococcus aureus NCTC 12493 assessed as bacterial cell death at 0.5 fold MIC measured after 4 to 6 hrs hrs in presence of polymyxin B at MIC by time kill assay relative to control; format: functional; conditions: time 4-6 hrs; procedure, shortened: as §4
HaCaT = test: Cytotoxicity against human HaCaT cells at 43.4 uM measured after 4 hrs in presence of 1.5 uM polymyxin B by CyTox 96 nonradioactive assay relative to control; format: cell-based
Acinetobacter baumannii [19] = test: Antibacterial activity against Acinetobacter baumannii ATCC 19606 assessed as reduction in bacterial colony formation at 0.5 fold MIC measured after 24 hrs by time kill assay; format: functional, organism-based; conditions: ATCC 19606 = CIP 70.34 = JCM 6841; procedure, shortened: as §3
Staphylococcus aureus [20] = test: Antibacterial activity against methicillin-resistant Staphylococcus aureus NCTC 12493 assessed as reduction in bacterial colony formation at 0.5 fold MIC measured after 24 hrs by time kill assay; format: functional, organism-based
Staphylococcus aureus [21] = test: Potentiation of polymyxin B-induced antibacterial activity against Staphylococcus aureus ATCC 25923 assessed as fold reduction in polymyxin B MIC measured after 24 hrs in presence of polymyxin B by checkerboard assay; format: functional
Streptococcus pyogenes [22] = test: Potentiation of polymyxin B-induced antibacterial activity against Streptococcus pyogenes SPY1 assessed as fold reduction in polymyxin B MIC measured after 24 hrs in presence of polymyxin B by checkerboard assay; format: functional
Escherichia coli [23] = test: Potentiation of polymyxin B-induced antibacterial activity against Escherichia coli EC204 harboring NDM-1 assessed as fold reduction in polymyxin B MIC measured after 24 hrs in presence of polymyxin B by checkerboard assay; format: functional
Acinetobacter baumannii [24] = test: Potentiation of polymyxin B-induced antibacterial activity against Acinetobacter baumannii NCTC 19606 assessed as fold reduction in polymyxin B MIC measured after 24 hrs in presence of polymyxin B by checkerboard assay; format: functional
Pseudomonas aeruginosa [25] = test: Potentiation of polymyxin B-induced antibacterial activity against Pseudomonas aeruginosa PAO1 assessed as fold reduction in polymyxin B MIC measured after 24 hrs in presence of polymyxin B by checkerboard assay; format: functional
[26] = test system: Stenotrophomonas maltophilia; test: Potentiation of polymyxin B-induced antibacterial activity against Stenotrophomonas maltophilia SMS01 assessed as fold reduction in polymyxin B MIC measured after 24 hrs in presence of polymyxin B by checkerboard assay; format: functional
[27] = test system: Stenotrophomonas maltophilia; test: Potentiation of polymyxin B-induced antibacterial activity against Stenotrophomonas maltophilia SMB07 assessed as fold reduction in polymyxin B MIC measured after 24 hrs in presence of polymyxin B by checkerboard assay; format: functional

## CC[C@H](C)CCCCC(=O)N[C@@H](CCN)C(=O)N[C@H](C(=O)N[C@@H](CCN)C(=O)N[C@H]1CCNC(=O)[C@H]([C@@H](C)O)NC(=O)[C@H](CCN)NC(=O)[C@H](CCN)NC(=O)[C@H](CC(C)C)NC(=O)[C@@H](Cc2ccccc2)NC(=O)[C@H](CCN)NC1=O)[C@@H](C)O.O=S(=O)(O)O
Enterococcus faecalis [1]
  MIC: 0.096 µM
Escherichia coli [2]
  MIC: 0.024 µM
Acinetobacter baumannii [3]
  MIC: 0.012 µM
Acinetobacter baumannii [4]
  MIC: 0.012 µM
Enterococcus faecium
  fractional inhibitory concentration index (FICI): 0.094
Streptococcus pyogenes [5]
  fractional inhibitory concentration index (FICI): 0.188
Escherichia coli [6]
  fractional inhibitory concentration index (FICI): 0.266
Acinetobacter baumannii [7]
  fractional inhibitory concentration index (FICI): 0.068
Pseudomonas aeruginosa [8]
  fractional inhibitory concentration index (FICI): 0.563
[9]
  fractional inhibitory concentration index (FICI): 0.023
Acinetobacter baumannii [10]
  Activity: 2 log10CFU/ml
Streptococcus pyogenes [11]
  fractional inhibitory concentration index (FICI): 0.5

## COc1cc(/C=C/C(=O)CC(=O)/C=C/c2ccc(O)c(OC)c2)ccc1O [CURCUMIN]
Enterococcus faecalis [12]
  MIC: 87 µM
Staphylococcus aureus [13]
  MIC: 43 µM
Acinetobacter baumannii [14]
  MIC: 174 µM
Acinetobacter baumannii [15]
  MIC: 22 µM
[16]
  MIC: 22 µM
Acinetobacter baumannii [17]
  Activity: 100%
Staphylococcus aureus [18]
  Activity: 100%
HaCaT
  Activity: 22%
Acinetobacter baumannii [19]
  Activity: inactive
Staphylococcus aureus [20]
  Activity: inactive
Staphylococcus aureus [21]
  fold change (FC): 3
Streptococcus pyogenes [22]
  fold change (FC): 3
Escherichia coli [23]
  fold change (FC): 3
Acinetobacter baumannii [24]
  fold change (FC): 3
Pseudomonas aeruginosa [25]
  fold change (FC): 3
[26]
  fold change (FC): 3
[27]
  fold change (FC): 3

— ChEMBL document CHEMBL4715738, “In Vitro Antibacterial Activity of Curcumin-Polymyxin B Combinations against Multidrug-Resistant Bacteria Associated with Traumatic Wound Infections” (J Nat Prod, 2016)
